The source made the active and inactive calls. No cut-off for these calls is given here.
Tests used:
[1] = tested on: Hepa-1c1c7; assay: Inhibition of CYP1A in mouse Hepa-1c1c7 cells at 1 ug/ml assessed as dealkylation rate of 3-cyano-7-ethoxycoumarin; type: cell-based
[2] = Cytotoxicity against mouse Hepa-1c1c7 cells after 48 hrs by MTT assay; type: functional, cell-based
Outline: (§1)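 MTT reduction assay: cells seeded at 5 x10⁴ cells/well and incubated 48 h at 37 °C with various concentrations of compounds. Formazan solubilized in acidic isopropanol.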

[3] = tested on: Hepa-1c1c7; assay: Antioxidant activity in mouse Hepa-1c1c7 cells assessed as increase in total thiol content at […] after 48 hrs; type: functional, cell-based
Outline: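 Hepa1c1c7 cells (1 x10⁶) exposed to compounds for 48 h (DMSO vehicle diluted 1000-fold; DMSO-treated cells as comparator). Total cellular thiols measured by glutathione disulfide reductase/DTNB enzymatic cycling. Four repeats, mean ± S.D.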

[4] = Antioxidant activity assessed as hydroxyl radical scavenging activity by ORAC assay; type: functional
[5] = tested on: Lymphocyte; assay: Inhibition of methyl methanesulphonate-induced DNA damage in human lymphocyte assessed as tail length at 10 ug/ml after 1 hr before MMS challenge measured after 3 hrs by comet assay; type: functional
[6] = tested on: Lymphocyte; assay: Inhibition of methyl methanesulphonate-induced DNA damage in human lymphocyte assessed as inhibition of tail moment at 10 ug/ml after 1 hr before MMS challenge measured after 3 hrs by comet assay; type: functional, cell-based
[7] = Cytotoxicity against human lymphocytes after 48 hrs by MTT assay; type: functional, cell-based; details: lymphocyte; outline: as §1
[8] = tested on: Hepa-1c1c7; assay: Induction of GST activity in mouse Hepa-1c1c7 cells at 10 ug/ml after 48 hrs by bicinchoninic acid assay; type: cell-based
Outline: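 Hepa1c1c7 cells in DMEM with 10% FBS, 37 °C, 5% CO₂, treated 48 h with compounds (DMSO diluted 1000-fold). Total GST activity read kinetically at 340 nm. Activity normalized to protein by BCA and given relative to DMSO control (100%). Four repeats, mean ± S.D.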

[9] = biological target: T1, Epoxide hydrolase 1 (Mus musculus) (UniProt Q9D379); assay: Induction of mEH enzyme in mouse Hepa-1c1c7 assessed as formation of 7(29,39-dihydroxy)propoxycoumarin at 10 µg/ml after 48 hrs
T1 sequence (whole entry): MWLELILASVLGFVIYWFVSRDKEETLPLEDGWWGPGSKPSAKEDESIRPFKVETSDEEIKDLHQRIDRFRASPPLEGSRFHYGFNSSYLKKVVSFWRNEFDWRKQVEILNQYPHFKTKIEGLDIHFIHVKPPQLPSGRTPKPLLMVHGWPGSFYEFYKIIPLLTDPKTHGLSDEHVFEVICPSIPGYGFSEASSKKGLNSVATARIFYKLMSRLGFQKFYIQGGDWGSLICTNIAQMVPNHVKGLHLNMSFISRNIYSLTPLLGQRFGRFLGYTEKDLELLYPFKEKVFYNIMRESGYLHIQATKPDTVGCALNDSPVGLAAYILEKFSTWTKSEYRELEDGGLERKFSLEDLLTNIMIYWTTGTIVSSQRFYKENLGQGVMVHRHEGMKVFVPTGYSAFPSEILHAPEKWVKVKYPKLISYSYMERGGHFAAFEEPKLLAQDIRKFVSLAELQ

[10] = Antioxidant activity assessed as peroxyl radical scavenging activity by ORAC assay; type: functional

Question: With `COC(=O)c1c(C(=O)OC)c2cc(C)ccn2c1C(=O)c1ccc2c(c1)CCCC2` as the molecule, how does the inhibition [1] read?
Answer: Its inhibition is less than 10%.

Question: What about the IC50 [2] of the same molecule?
Answer: The IC50 was greater than 50 µg/mL.

Question: And the Activity [3]?
Answer: The Activity was “Active”.

Question: And the Activity [4]?
Answer: Its Activity is “Active”.

Question: What about the Activity [5] of the same molecule?
Answer: The Activity was 22.8 micrometer.

Question: What about the Activity [6] of the same molecule?
Answer: The Activity was “Active”.

Question: What about the IC50 [7] of the same molecule?
Answer: Its IC50 is greater than 50 µg/mL.

Question: With `COC(=O)c1c(C(=O)OC)c2cccc(C)n2c1C(=O)c1ccc2c(c1)CCCC2` as the molecule, how does the inhibition [1] read?
Answer: The inhibition was less than 10%.

Question: And the IC50 [2]?
Answer: Its IC50 is greater than 50 µg/mL.

Question: What about the Activity [8] of the same molecule?
Answer: The Activity was “Active”.

Question: And the Activity [4]?
Answer: The Activity was “Active”.

Question: And the Activity [5]?
Answer: The Activity was 18.3 micrometer.

Question: And the Activity [6]?
Answer: Its Activity is “Active”.

Question: And the IC50 [7]?
Answer: The IC50 was greater than 50 µg/mL.

Question: With `c1ccc2c(c1)nc1[nH]c(-c3ccc4c(c3)CCCC4)cn12` as the molecule, how does the inhibition [1] read?
Answer: The inhibition was 26.4%.

Question: What about the IC50 [2] of the same molecule?
Answer: The IC50 was greater than 50 µg/mL.

Question: What about the Activity [8] of the same molecule?
Answer: The Activity was “Active”.

Question: And the Activity [3]?
Answer: Its Activity is “Active”.

Question: And the Activity [5]?
Answer: The Activity was 17.2 micrometer.

Question: What about the Activity [6] of the same molecule?
Answer: The Activity was “Active”.

Question: What about the IC50 [7] of the same molecule?
Answer: The IC50 was greater than 50 µg/mL.

Question: Which inhibition [1] does the source give for `Cc1cc[n+](CC(=O)c2ccc3c(c2)CCCC3)cc1.[Br-]` here?
Answer: The inhibition was less than 10%.

Question: What about the IC50 [2] of the same molecule?
Answer: Its IC50 is greater than 50 µg/mL.

Question: And the Activity [5]?
Answer: Its Activity is 59.41 micrometer.

Question: What about the IC50 [7] of the same molecule?
Answer: The IC50 was greater than 50 µg/mL.

Question: And the Activity [9]?
Answer: The Activity was “Active”.

Question: For `O=C(C[n+]1ccccc1)c1ccc2c(c1)CCCC2.[Br-]`, which inhibition [1] is on record?
Answer: The inhibition was less than 10%.

Question: And the IC50 [2]?
Answer: Its IC50 is greater than 50 µg/mL.

Question: What about the Activity [8] of the same molecule?
Answer: The Activity was “Active”.

Question: And the Activity [3]?
Answer: The Activity was “Active”.

Question: What about the Activity [4] of the same molecule?
Answer: The Activity was “Active”.

Question: What about the Activity [10] of the same molecule?
Answer: Its Activity is “Active”.

Question: What about the Activity [5] of the same molecule?
Answer: Its Activity is 34.31 micrometer.

Question: And the Activity [6]?
Answer: Its Activity is “Active”.

Question: And the IC50 [7]?
Answer: The IC50 was greater than 50 µg/mL.

Question: What about the Activity [9] of the same molecule?
Answer: The Activity was “Active”.

Question: With `Cc1cccc[n+]1CC(=O)c1ccc2c(c1)CCCC2.[Br-]` as the molecule, how does the inhibition [1] read?
Answer: The inhibition was less than 10%.

Question: What about the IC50 [2] of the same molecule?
Answer: Its IC50 is greater than 50 µg/mL.

Question: What about the Activity [10] of the same molecule?
Answer: The Activity was “Active”.

Question: What about the Activity [5] of the same molecule?
Answer: Its Activity is 17.7 micrometer.

Question: And the Activity [6]?
Answer: The Activity was “Active”.

Question: What about the IC50 [7] of the same molecule?
Answer: Its IC50 is greater than 50 µg/mL.

Question: And the Activity [9]?
Answer: The Activity was “Active”.

Question: Which inhibition [1] does the source give for `COC(=O)c1c(C(=O)OC)c2ccccn2c1C(=O)c1ccc2c(c1)CCCC2` here?
Answer: Its inhibition is less than 10%.

Question: What about the IC50 [2] of the same molecule?
Answer: The IC50 was greater than 50 µg/mL.

Question: And the Activity [5]?
Answer: Its Activity is 36.66 micrometer.

Question: What about the IC50 [7] of the same molecule?
Answer: The IC50 was greater than 50 µg/mL.

Reference: ChEMBL document CHEMBL1154705, “Modulation of carcinogen metabolizing enzymes by new fused heterocycles pendant to 5,6,7,8-tetrahydronaphthalene derivatives” (Eur J Med Chem, 2010)
